Screens: PubChem BioAssay, The Scripps Research Institute Molecular Screening Center
An excerpt weighted towards active compounds, which were near 1.6% of everything screened.
UHRF1 binding: human UHRF1 methylated DNA binding inhibitors; Q96T88; actives 0.75% (n = 370,000); inhibition, % at 4.4 µM; UHRF1 binding to methylated oligo, TR-FRET; AID 687016; in the data active means inhibition above about 21%;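 further: UHRF1 SRA domain binding a hemimethylated CpG hairpin DNA probe; 0% = median of test compound wells and 100% = reference inhibitor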
Target sequence (Q96T88 whole entry, looked up, the tested form may be a part): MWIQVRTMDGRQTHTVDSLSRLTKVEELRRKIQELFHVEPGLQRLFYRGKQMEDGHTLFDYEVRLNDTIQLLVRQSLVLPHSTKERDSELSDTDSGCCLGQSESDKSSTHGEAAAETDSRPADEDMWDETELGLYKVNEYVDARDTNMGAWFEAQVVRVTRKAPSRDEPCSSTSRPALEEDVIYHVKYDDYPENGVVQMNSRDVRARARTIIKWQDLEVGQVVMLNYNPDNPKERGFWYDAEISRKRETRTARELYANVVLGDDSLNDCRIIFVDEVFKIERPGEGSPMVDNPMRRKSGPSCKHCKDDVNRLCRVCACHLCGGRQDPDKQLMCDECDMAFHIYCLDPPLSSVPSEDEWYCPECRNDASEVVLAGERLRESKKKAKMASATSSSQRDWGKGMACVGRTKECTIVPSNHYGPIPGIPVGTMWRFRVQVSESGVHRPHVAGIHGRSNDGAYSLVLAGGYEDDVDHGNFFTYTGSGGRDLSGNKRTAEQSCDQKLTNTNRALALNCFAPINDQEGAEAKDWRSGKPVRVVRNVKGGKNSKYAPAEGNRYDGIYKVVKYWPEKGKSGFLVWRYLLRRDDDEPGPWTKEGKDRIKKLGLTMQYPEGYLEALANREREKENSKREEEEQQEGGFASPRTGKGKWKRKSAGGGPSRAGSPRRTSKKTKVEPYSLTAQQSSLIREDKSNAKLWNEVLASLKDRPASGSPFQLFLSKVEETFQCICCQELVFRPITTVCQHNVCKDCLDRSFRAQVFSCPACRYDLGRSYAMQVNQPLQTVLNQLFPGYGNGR
LEDGF integ inh: blocks HIV-1 LEDGF/p75-dependent DNA integration. TR-FRET IN-LEDGF/p75 DNA integration, Eu/Cy5. actives 0.64% (n = 370,000). inhibition, % at 3.7 µM. AID 743269;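 active means inhibition above the screen-wide mean plus 3 SD, cut at about 13% in these data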;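 further: signal is the Cy5 over europium emission ratio at 671 and 618 nm; 0% = plate median of compound wells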
MBD2 DNA inh: inhibitors of human MBD2 binding to methylated oligonucleotide; actives 0.31% (n = 370,000); inhibition, % at 4.4 µM; Q9UBB5; TR-FRET; in the data active means inhibition above about 13%
TDP2 inh: TDP2 (human) inhibition, absorbance primary screen; O95551; recombinant TDP2, T5PNP hydrolysis, p-nitrophenol absorbance 415 nm; inhibition, % at 12.8 µM; actives 0.34% (n = 370,000);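 active means inhibition above the mean of all tested compounds plus 3 SD, set per campaign, cut at about 25% in these data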;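 further: 0% = DMSO with enzyme and 100% = buffer with substrate but no TDP2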
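System: recombinant human TDP2 / Amount: 120 nM TDP2 per well / Also added: 5 mM T5PNP chromogenic substrate / Doses: 12.8 µM single point, 1% DMSO / Incubation: 2 h at 37 °C / Detection: p-Nitrophenol epi absorbance / Evaluation: % inhibition relative to enzyme-containing and enzyme-free wells / Repeats: singlicate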
Starred values were filed as active, the others as inactive.

SMILES	UHRF1 binding	LEDGF integ inh	MBD2 DNA inh	TDP2 inh
CCOC(=O)c1cc(-c2ccccc2)nn1CCC#N	44*	-1	1	-2
Cc1cc(C)c(C)c(S(=O)(=O)N2CCN(C)CC2)c1C	39*	-2	4	-5
COC(=O)c1ccc(NC(=O)Cn2nc(C(=O)Nc3ccc(C)cc3)ccc2=O)cc1	0	-4	-2	7
CCCCn1c(NC(C)CC)nc2c1c(=O)[nH]c(=O)n2C (stereo not given)	98*	-2	-2	-4
CCOC(=O)c1cc(NC(=O)Cc2ccc(S(=O)(=O)N3CCOCC3)s2)cc(C(=O)OCC)c1	26*	2	9	-4
O=C(CCC(=O)Nc1ccccc1)N/N=C/c1ccncc1	-2	0	-4	0
Cc1cccc(N=Cc2cc3c(cc2[N+](=O)[O-])OCO3)c1	-5	14*	-6	7
Cc1[nH]n(-c2ccccc2)c(=O)c1C(C[N+](=O)[O-])c1ccc(Cl)cc1 (stereo not given)	-9	3	-6	27*
CCC(=NC)C1=C(O)CC(c2ccccc2)CC1=O (stereo not given)	-2	-1	-1	5
COc1ccc(-n2cnnc2SCC(=O)Nc2cccnc2Cl)cc1	21*	3	-1	3
Cc1onc(-c2ccccc2)c1C(=O)NC(C)c1ccccc1 (stereo not given)	-2	0	1	9
C[C@@H]1CN([C@@H](C)CO)S(=O)(=O)c2ccc(Br)cc2O[C@H]1CN(C)C(=O)Nc1ccc2c(c1)OCO2	56*	-1	-6	7
CCc1nonc1NC(=O)c1oc2cc(Br)ccc2c1C	-5	-1	-3	-6
COC(=O)c1ccc2c(=O)n(CCCCCC(=O)NCc3ccc4c(c3)OCO4)c(=O)[nH]c2c1	1	3	1	-2
CCCc1cc(=O)[nH]c(SCC(=O)NC2(C#N)CCCCC2)n1	27*	1	11	-10
CN(Cc1ccc(Cl)c(Cl)c1)C(=O)C1CSC2(C)CCC(=O)N12 (stereo not given)	28*	2	0	-5
CCOC(=O)CN1C(=O)N2C[C@H]3CON(C)[C@H]3C[C@H]2c2ccccc21	47*	6	-4	0
CCC(=O)Nc1cccc(C2=NOC3(C2)C[C@@H](C(N)=O)N(C(=O)COc2ccc(Cl)cc2)C3)c1 (stereo not given in full)	1	3	0	-2
Nc1nc(-c2cccs2)c(-c2cccs2)s1	-5	0	2	2
C/C(=N\OCc1ccc(C#N)cc1)c1ccc(S(=O)(=O)N(C)C)cc1	0	-4	-2	1
Cc1ccc(S(=O)(=O)N2CCOCC2)cc1C(=O)OCC(=O)NC1CC1	-1	2	4	-5
Cc1cc(NS(=O)(=O)c2ccc(NC(=O)CSc3nc4ncc(Cl)cc4[nH]3)cc2)nc(C)n1	1	-5	3	14
COc1ccc(CCNC(=O)c2cc(-c3ccc(Cl)c(Cl)c3)oc2C)cc1	22*	5	9	0
O=C(COC(=O)C1CCC1)NC(=O)c1ccccc1	0	-2	4	10
CN1CCN(CCOc2ccc(Cl)c(Cl)c2)CC1	-1	3	3	15
SMILES	UHRF1 binding	LEDGF integ inh	MBD2 DNA inh	TDP2 inh
COc1ccc(NC(=O)C2CCCN2C(=O)OCc2ccccc2)cc1 (stereo not given)	-1	3	-2	7
Cc1nn(-c2ccccc2)c2nc(-c3ccco3)cc(C(=O)O)c12	14	16*	5	9
CN1C(=S)N(c2cccnc2)C(=O)/C1=C\c1ccc(C(C)(C)C)cc1	0	0	2	-5
CC(C)C(OC(=O)c1ccco1)C(=O)NCc1ccco1 (stereo not given)	33*	-3	3	-5
CN(C)S(=O)(=O)n1cc(/C=C(\NC(=O)c2ccccc2F)C(=O)N2CCCCC2)c2ccccc21	24*	6	2	-2
CCCSc1nc(C)c2cc(C)cc(C)c2n1	3	2	8	-7
CN(CC(=O)Nc1cccc(F)c1)C(=O)c1cn(-c2ccccc2)nc1-c1ccccc1	24*	-2	4	2
O=S(=O)(c1ccc(Cl)nc1)N1CCc2ccccc21	42*	1	2	6
